The target in experiment [1] is T1, Toll-like receptor 8 (Homo sapiens) (UniProt Q9NR97).
T1 sequence (whole entry): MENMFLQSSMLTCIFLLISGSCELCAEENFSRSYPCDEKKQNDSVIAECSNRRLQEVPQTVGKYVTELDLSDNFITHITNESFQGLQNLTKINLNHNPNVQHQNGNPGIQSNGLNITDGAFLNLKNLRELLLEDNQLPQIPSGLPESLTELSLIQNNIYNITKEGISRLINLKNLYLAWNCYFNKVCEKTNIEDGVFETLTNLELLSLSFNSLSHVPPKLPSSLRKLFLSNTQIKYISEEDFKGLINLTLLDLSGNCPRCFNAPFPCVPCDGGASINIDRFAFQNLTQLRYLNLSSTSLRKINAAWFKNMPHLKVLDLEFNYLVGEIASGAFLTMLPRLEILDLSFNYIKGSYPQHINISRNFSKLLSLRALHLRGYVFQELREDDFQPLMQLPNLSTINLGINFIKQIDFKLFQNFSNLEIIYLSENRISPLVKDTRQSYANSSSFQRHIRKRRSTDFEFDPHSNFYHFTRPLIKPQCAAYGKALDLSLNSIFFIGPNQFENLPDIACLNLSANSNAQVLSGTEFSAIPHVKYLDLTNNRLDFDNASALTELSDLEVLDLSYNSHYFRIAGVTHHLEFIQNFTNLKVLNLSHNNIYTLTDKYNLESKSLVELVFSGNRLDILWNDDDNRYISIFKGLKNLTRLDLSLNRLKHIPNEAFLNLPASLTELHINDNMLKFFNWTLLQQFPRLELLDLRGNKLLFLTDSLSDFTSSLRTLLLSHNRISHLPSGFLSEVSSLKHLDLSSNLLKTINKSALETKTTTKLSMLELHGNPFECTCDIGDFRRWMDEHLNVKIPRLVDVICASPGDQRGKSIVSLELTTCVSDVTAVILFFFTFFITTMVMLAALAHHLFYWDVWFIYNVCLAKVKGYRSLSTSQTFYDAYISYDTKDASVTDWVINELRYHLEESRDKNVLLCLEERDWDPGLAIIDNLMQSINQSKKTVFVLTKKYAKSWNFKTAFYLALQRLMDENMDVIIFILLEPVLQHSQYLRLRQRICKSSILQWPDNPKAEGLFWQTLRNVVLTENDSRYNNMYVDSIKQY
Put plainly: Activation of human TLR8 expressed in HEK293XL assessed as fold induction of NF-kappaB activity at 50 ug/ml after 18 hrs by reporter gene assay relative to control. In outline:
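HEK293 cells stably expressing human TLR7 or TLR8, transiently transfected with SEAP reporter plasmid; medium replaced, SIMRA compounds added, 18 h incubation. Supernatant SEAP measured by QuantiBlue; expressed as fold increase in NF-κB activity over PBS control. Tabulated data at 50 μg/mL, representative of three independent experiments.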

The target of experiment [2] is T2, Toll-like receptor 9 (Mus musculus) (UniProt Q9EQU3).
T2 sequence (whole entry): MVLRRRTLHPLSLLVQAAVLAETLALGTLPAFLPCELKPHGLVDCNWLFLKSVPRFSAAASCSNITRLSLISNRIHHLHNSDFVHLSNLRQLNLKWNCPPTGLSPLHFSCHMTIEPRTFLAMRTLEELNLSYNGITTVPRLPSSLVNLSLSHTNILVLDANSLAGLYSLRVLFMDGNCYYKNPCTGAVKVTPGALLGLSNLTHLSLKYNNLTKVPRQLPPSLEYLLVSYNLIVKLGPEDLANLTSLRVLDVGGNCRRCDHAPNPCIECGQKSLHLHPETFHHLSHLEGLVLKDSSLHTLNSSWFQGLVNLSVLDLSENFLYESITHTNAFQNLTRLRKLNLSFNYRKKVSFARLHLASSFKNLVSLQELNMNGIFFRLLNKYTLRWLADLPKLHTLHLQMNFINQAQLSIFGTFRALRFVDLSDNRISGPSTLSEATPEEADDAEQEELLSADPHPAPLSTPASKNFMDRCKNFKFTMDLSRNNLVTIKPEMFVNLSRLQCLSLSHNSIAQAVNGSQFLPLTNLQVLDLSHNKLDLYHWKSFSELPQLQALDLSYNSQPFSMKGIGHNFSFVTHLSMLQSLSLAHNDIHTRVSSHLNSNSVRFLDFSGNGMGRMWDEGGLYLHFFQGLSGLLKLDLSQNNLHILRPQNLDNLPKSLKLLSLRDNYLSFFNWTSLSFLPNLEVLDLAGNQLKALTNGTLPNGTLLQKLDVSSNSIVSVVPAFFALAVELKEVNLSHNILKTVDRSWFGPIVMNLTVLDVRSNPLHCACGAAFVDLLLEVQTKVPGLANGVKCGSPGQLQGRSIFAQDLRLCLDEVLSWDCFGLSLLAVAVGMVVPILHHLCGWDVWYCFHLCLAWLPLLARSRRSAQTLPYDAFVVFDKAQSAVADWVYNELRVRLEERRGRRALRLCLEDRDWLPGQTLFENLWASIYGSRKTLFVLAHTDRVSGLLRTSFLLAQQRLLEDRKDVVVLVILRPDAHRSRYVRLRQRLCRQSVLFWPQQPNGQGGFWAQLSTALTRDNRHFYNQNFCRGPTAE
The experiment is described as follows: Activation of mouse TLR9 expressed in HEK293 assessed as induction of NF-kappaB activity reporter gene assay. In kind it is cell-based.

The subject of experiment [3] is Splenocyte. Put plainly: Immunomodulatory activity in C57BL/6 mouse splenocytes bearing TLR7 receptor assessed as IL6 release at 100 ug/ml after 24 hrs by ELISA. In kind it is functional, cell-based. In outline: (§1)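 C57BL/6 splenocytes in RPMI 1640 with 10% FBS, penicillin/streptomycin, 2 mM L-glutamine, plated at 5 × 10^6 cells/mL; compounds in PBS added, 37 °C for 24 h. Supernatant IL-12 and IL-6 by ELISA; representative of three independent experiments.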

Experiment [4] relates to Splenocyte. Put plainly: Immunomodulatory activity in C57BL/6 mouse splenocytes bearing TLR7 receptor assessed as IL12 release at 100 ug/ml after 24 hrs by ELISA. Format: functional, cell-based. In outline:
as §1

Structures are written as SMILES. Calls of active or inactive are those of the source. The rule behind the calls is not given here.

Take `Nc1ccn([C@@H]2O[C@H](COP(=O)(S)O[C@H]3[C@@H](O)[C@H](n4ccc(N)nc4=O)O[C@@H]3COP(=O)(S)O[C@H]3[C@@H](O)[C@H](n4cnc5c(N)ncnc54)O[C@@H]3COP(=O)(S)O[C@H]3[C@@H](O)[C@H](n4ccc5c(=O)[nH]c(N)nc54)O[C@@H]3COP(=O)(S)O[C@H]3[C@@H](O)[C@H](n4ccc(=O)[nH]c4=O)O[C@@H]3COP(=O)(S)O[C@H]3[C@@H](O)[C@H](n4ccc(=O)[nH]c4=O)O[C@@H]3COP(=O)(S)O[C@H]3[C@@H](O)[C@H](n4ccc(N)nc4=O)O[C@@H]3COP(=O)(S)O[C@H]3[C@@H](O)[C@H](n4cnc5c(N)ncnc54)O[C@@H]3CO)[C@@H](OP(=O)(S)OC[C@H]3O[C@@H](n4ccc(=O)[nH]c4=O)[C@H](O)[C@@H]3OP(=O)(S)OC[C@H]3O[C@@H](n4ccc5c(=O)[nH]c(N)nc54)[C@H](O)[C@@H]3OP(=O)(S)OC[C@H]3O[C@@H](n4ccc(=O)[nH]c4=O)[C@H](O)[C@@H]3OP(=O)(S)OCC(O)COP(=O)(S)O[C@H]3[C@@H](O)[C@H](n4ccc(=O)[nH]c4=O)O[C@@H]3COP(=O)(S)O[C@H]3[C@@H](O)[C@H](n4ccc5c(=O)[nH]c(N)nc54)O[C@@H]3COP(=O)(S)O[C@H]3[C@@H](O)[C@H](n4ccc(=O)[nH]c4=O)O[C@@H]3COP(=O)(S)O[C@H]3[C@@H](O)[C@H](n4ccc(N)nc4=O)O[C@@H]3COP(=O)(S)O[C@H]3[C@@H](O)[C@H](n4ccc(N)nc4=O)O[C@@H]3COP(=O)(S)O[C@H]3[C@@H](O)[C@H](n4cnc5c(N)ncnc54)O[C@@H]3COP(=O)(S)O[C@H]3[C@@H](O)[C@H](n4ccc5c(=O)[nH]c(N)nc54)O[C@@H]3COP(=O)(S)O[C@H]3[C@@H](O)[C@H](n4ccc(=O)[nH]c4=O)O[C@@H]3COP(=O)(S)O[C@H]3[C@@H](O)[C@H](n4ccc(=O)[nH]c4=O)O[C@@H]3COP(=O)(S)O[C@H]3[C@@H](O)[C@H](n4ccc(N)nc4=O)O[C@@H]3COP(=O)(S)O[C@H]3[C@@H](O)[C@H](n4cnc5c(N)ncnc54)O[C@@H]3CO)[C@H]2O)c(=O)n1` (some centres not stated): the fold change (FC) in experiment [1] stood at 0.7. Besides, the outcome in experiment [2] was inactive. The result in experiment [3] and in experiment [4] was Active.
Turning to `Nc1ccn([C@@H]2O[C@H](COP(=O)(S)O[C@H]3[C@@H](O)[C@H](n4ccc5c(=O)[nH]c(N)nc54)O[C@@H]3COP(=O)(S)O[C@H]3[C@@H](O)[C@H](n4cnc5c(N)ncnc54)O[C@@H]3COP(=O)(S)O[C@H]3[C@@H](O)[C@H](n4cnc5c(N)ncnc54)O[C@@H]3COP(=O)(S)O[C@H]3[C@@H](O)[C@H](n4ccc5c(=O)[nH]c(N)nc54)O[C@@H]3COP(=O)(S)O[C@H]3[C@@H](O)[C@H](n4ccc(=O)[nH]c4=O)O[C@@H]3COP(=O)(S)O[C@H]3[C@@H](O)[C@H](n4ccc(=O)[nH]c4=O)O[C@@H]3COP(=O)(S)O[C@H]3[C@@H](O)[C@H](n4cnc5c(N)ncnc54)O[C@@H]3COP(=O)(S)O[C@H]3[C@@H](O)[C@H](n4cnc5c(N)ncnc54)O[C@@H]3CO)[C@@H](OP(=O)(S)OC[C@H]3O[C@@H](n4ccc(=O)[nH]c4=O)[C@H](O)[C@@H]3OP(=O)(S)OC[C@H]3O[C@@H](n4ccc5c(=O)[nH]c(N)nc54)[C@H](O)[C@@H]3OP(=O)(S)OCC(O)COP(=O)(S)O[C@H]3[C@@H](O)[C@H](n4ccc5c(=O)[nH]c(N)nc54)O[C@@H]3COP(=O)(S)O[C@H]3[C@@H](O)[C@H](n4ccc(=O)[nH]c4=O)O[C@@H]3COP(=O)(S)O[C@H]3[C@@H](O)[C@H](n4ccc(N)nc4=O)O[C@@H]3COP(=O)(S)O[C@H]3[C@@H](O)[C@H](n4ccc5c(=O)[nH]c(N)nc54)O[C@@H]3COP(=O)(S)O[C@H]3[C@@H](O)[C@H](n4cnc5c(N)ncnc54)O[C@@H]3COP(=O)(S)O[C@H]3[C@@H](O)[C@H](n4cnc5c(N)ncnc54)O[C@@H]3COP(=O)(S)O[C@H]3[C@@H](O)[C@H](n4ccc5c(=O)[nH]c(N)nc54)O[C@@H]3COP(=O)(S)O[C@H]3[C@@H](O)[C@H](n4ccc(=O)[nH]c4=O)O[C@@H]3COP(=O)(S)O[C@H]3[C@@H](O)[C@H](n4ccc(=O)[nH]c4=O)O[C@@H]3COP(=O)(S)O[C@H]3[C@@H](O)[C@H](n4cnc5c(N)ncnc54)O[C@@H]3COP(=O)(S)O[C@H]3[C@@H](O)[C@H](n4cnc5c(N)ncnc54)O[C@@H]3CO)[C@H]2O)c(=O)n1` (some centres not stated), in experiment [1], the fold change (FC) was found to be 0.7. For the same compound, the result in experiment [2] was inactive. Moreover, the outcome in experiment [3] and in experiment [4] was Active.
On to `Nc1ccn([C@@H]2O[C@H](COP(=O)(S)O[C@H]3[C@@H](O)[C@H](n4cnc5c(N)ncnc54)O[C@@H]3CO)[C@@H](OP(=O)(S)OC[C@H]3O[C@@H](n4ccc(=O)[nH]c4=O)[C@H](O)[C@@H]3OP(=O)(S)OC[C@H]3O[C@@H](n4ccc(=O)[nH]c4=O)[C@H](O)[C@@H]3OP(=O)(S)OC[C@H]3O[C@@H](n4ccc5c(=O)[nH]c(N)nc54)[C@H](O)[C@@H]3OP(=O)(S)OC[C@H]3O[C@@H](n4cnc5c(N)ncnc54)[C@H](O)[C@@H]3OP(=O)(S)OC[C@H]3O[C@@H](n4cnc5c(N)ncnc54)[C@H](O)[C@@H]3OP(=O)(S)OC[C@H]3O[C@@H](n4ccc(N)nc4=O)[C@H](O)[C@@H]3OP(=O)(S)OC[C@H]3O[C@@H](n4ccc(=O)[nH]c4=O)[C@H](O)[C@@H]3OP(=O)(S)OC[C@H]3O[C@@H](n4ccc(=O)[nH]c4=O)[C@H](O)[C@@H]3OP(=O)(S)OC[C@H]3O[C@@H](n4ccc5c(=O)[nH]c(N)nc54)[C@H](O)[C@@H]3OP(=O)(S)OCC(O)COP(=O)(S)O[C@H]3[C@@H](O)[C@H](n4ccc5c(=O)[nH]c(N)nc54)O[C@@H]3COP(=O)(S)O[C@H]3[C@@H](O)[C@H](n4ccc(=O)[nH]c4=O)O[C@@H]3COP(=O)(S)O[C@H]3[C@@H](O)[C@H](n4ccc(=O)[nH]c4=O)O[C@@H]3COP(=O)(S)O[C@H]3[C@@H](O)[C@H](n4ccc(N)nc4=O)O[C@@H]3COP(=O)(S)O[C@H]3[C@@H](O)[C@H](n4cnc5c(N)ncnc54)O[C@@H]3COP(=O)(S)O[C@H]3[C@@H](O)[C@H](n4cnc5c(N)ncnc54)O[C@@H]3COP(=O)(S)O[C@H]3[C@@H](O)[C@H](n4ccc5c(=O)[nH]c(N)nc54)O[C@@H]3COP(=O)(S)O[C@H]3[C@@H](O)[C@H](n4ccc(=O)[nH]c4=O)O[C@@H]3COP(=O)(S)O[C@H]3[C@@H](O)[C@H](n4ccc(=O)[nH]c4=O)O[C@@H]3COP(=O)(S)O[C@H]3[C@@H](O)[C@H](n4ccc(N)nc4=O)O[C@@H]3COP(=O)(S)O[C@H]3[C@@H](O)[C@H](n4cnc5c(N)ncnc54)O[C@@H]3CO)[C@H]2O)c(=O)n1` (some centres not stated), for which the fold change (FC) in experiment [1] was found to be 4.9. The outcome in experiment [2] was inactive. The result in experiment [3] and in experiment [4] was Active.

Source of the values: ChEMBL document CHEMBL1154352, “Toll-like receptor 7 selective synthetic oligoribonucleotide agonists: synthesis and structure-activity relationship studies” (J Med Chem, 2009).
